# Test results published in ChEMBL document CHEMBL1932942, “Antioxidant properties of 4-quinolones and structurally related flavones” (Bioorg Med Chem, 2012).
# Active and inactive are the calls of the source. The rule behind the calls is not given here.
# Columns and labels:
# [1] = Antioxidant activity assessed as trolox equivalents ratio of AAPH-induced peroxyl radical scavenging activity at 0.01 mM by ORAC assay; type: functional
# How it was run: (§1)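 Peroxyl scavenging in 75 mM potassium phosphate, pH 7.4. Compound in 10% DMSO (final) was mixed with 112 nM fluorescein, and 36 mM AAPH (final) was added. Fluorescence (ex 485/em 530 nm) was read every 5 min for 3 h. AUC was converted to Trolox equivalents against a Trolox curve (0–20 µM, duplicates). DMSO blank was subtracted. Mean of triplicates.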
# [2] = Antioxidant activity assessed as trolox equivalents ratio of AAPH-induced peroxyl radical scavenging activity at 0.001 mM by ORAC assay; type: functional; how it was run: as §1
# [3] = Antioxidant activity assessed as trolox equivalents ratio of AAPH-induced peroxyl radical scavenging activity at 0.1 mM by ORAC assay; type: functional; how it was run: as §1
# [4] = Antioxidant activity assessed as AAPH-induced peroxyl radical scavenging activity at 1 mM by ORAC assay; type: functional
# [5] = Antioxidant activity assessed as trolox equivalents ratio of ferric ion reducing activity using fe3+-TPTZ at 0.001 mM by FRAP assay; type: functional
# How it was run: (§2)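 Compound in 10% DMSO (final) was mixed with FRAP reagent (300 mM acetate buffer pH 3.6, 10 mM TPTZ in 40 mM HCl, 20 mM FeCl3, 10:1:1). Reading at 37 °C, 595 nm, after a 3 min lag, then every 6 min to 33 min. Value at 33 min expressed as percent of the 0.1 mM Trolox standard. DMSO/reagent blank subtracted. Triplicates.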
# [6] = Antioxidant activity assessed as trolox equivalents ratio of ferric ion reducing activity using fe3+-TPTZ at 0.01 mM by FRAP assay; type: functional; how it was run: as §2
# [7] = Antioxidant activity assessed as trolox equivalents ratio of ferric ion reducing activity using fe3+-TPTZ at 0.1 mM by FRAP assay; type: functional; how it was run: as §2
# [8] = Antioxidant activity assessed as ferric ion reducing activity using fe3+-TPTZ at 1 mM by FRAP assay; type: functional
# Brain [9] = experiment: Antioxidant activity against toxin solution-induced lipid peroxidation in Sprague-Dawley rat brain homogenates assessed as free MDA levels per mg of tissue at 0.001 by TBARS assay; type: functional, tissue-based
# Brain [10] = experiment: Antioxidant activity against toxin solution-induced lipid peroxidation in Sprague-Dawley rat brain homogenates assessed as free MDA levels per mg of tissue at 0.01 by TBARS assay; type: functional, tissue-based
# How it was run: (§3)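 Adult Sprague Dawley rat brains (200–250 g) homogenised 10% (w/v) in PBS, pH 7.4. Peroxidation induced with toxin solution (0.5 mM H2O2, 0.488 mM FeCl3, 0.14 mM ascorbic acid, 2:1:1). Compounds given in 10% DMSO final, with a 10% DMSO blank. BHT, TCA and TBA added, then 60 °C incubation, ice cooling and butanol extraction. A530 read; nmol MDA equivalents/mg tissue from a TMP curve.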
# Brain [11] = experiment: Antioxidant activity against toxin solution-induced lipid peroxidation in Sprague-Dawley rat brain homogenates assessed as free MDA levels per mg of tissue at 0.1 by TBARS assay; type: functional, tissue-based; how it was run: as §3
# Brain [12] = experiment: Antioxidant activity against toxin solution-induced lipid peroxidation in Sprague-Dawley rat brain homogenates assessed as free MDA levels per mg of tissue at 1 by TBARS assay; type: functional, tissue-based; how it was run: as §3
SMILES,Ratio [1],Ratio [2],Ratio [3],Activity [4],Ratio [5],Ratio [6],Ratio [7],Activity [8],Activity (Brain [9]),Activity (Brain [10]),Activity (Brain [11]),Activity (Brain [12]),Activity [3],Ratio [4],Activity [7],Ratio [8]
Oc1cc(-c2ccccc2)nc2c(O)cccc12,26.1,9.18,65.4,inactive,3.56,25.5,97.7,inactive,inactive,0.58 nmol,0.49 nmol,0.27 nmol,,,,
c1ccc2ncccc2c1,,1.4,,inactive,1.97,2.42,0.98,inactive,inactive,0.8 nmol,0.77 nmol,0.73 nmol,,,,
Oc1ccnc2ccccc12,,1.5,,inactive,2.82,1.69,0.23,inactive,inactive,0.93 nmol,0.92 nmol,0.77 nmol,,,,
Oc1ccc2nc(-c3ccccc3)cc(O)c2c1,29,12.3,58.3,inactive,2.14,9.53,58.9,inactive,inactive,0.48 nmol,0.31 nmol,0.05 nmol,,,,
Oc1cccc2cccnc12,30.5,10.2,55.4,inactive,2.65,3.68,15.4,inactive,inactive,0.93 nmol,0.83 nmol,0.07 nmol,,,,
O=c1cc(-c2ccccc2)oc2ccc(O)cc12,37.1,21.4,59,inactive,1.84,2.47,,inactive,inactive,0.82 nmol,0.79 nmol,0.63 nmol,,,,
O=c1cc(-c2ccccc2)oc2cc(O)ccc12,,,,inactive,2.04,2.52,15.1,inactive,inactive,0.42 nmol,0.48 nmol,0.91 nmol,,,,
O=c1cc(-c2ccccc2)oc2ccccc12,1.51,,,,0.2,3.73,,,inactive,0.78 nmol,0.87 nmol,0.83 nmol,inactive,2.4,inactive,2.72
Oc1cc(-c2ccccc2)nc2ccccc12,,,1.91,inactive,0.53,1.06,4.79,inactive,inactive,0.91 nmol,0.87 nmol,0.87 nmol,,,,
Oc1ccc2c(O)cc(-c3ccccc3)nc2c1,26.4,15.3,57.5,inactive,-3.48,-1.26,1.41,inactive,inactive,0.69 nmol,0.71 nmol,0.72 nmol,,,,
